Source: ChEMBL document CHEMBL5579791, “Azetidine ring, salicylic acid, and salicylic acid bioisosteres as determinants of the binding characteristics of novel potent compounds to Stat3” (Bioorg Med Chem Lett, 2024)
The source made the active and inactive calls. The calls are words filed in the database; no cut-off is given here. Where a SMILES comes first, the peptide text is derived from it. [ ]: non-standard residue; d: D form. pY = N[C@@H](Cc1ccc(OP(=O)(O)O)cc1)C(=O)O

What was measured:
[1] = target: T1, Signal transducer and activator of transcription 3 (Homo sapiens, UniProt P40763); assay: (§1) Displacement of 5-carboxyfluorescein GpYLPQTV-NH2 probe from C-terminal 6His-tagged recombinant human STAT3 (127 to 711 residues) SH2 domain extracted from Escherichia coli BL21 (DE3) assessed as inhibition of dimerization preincubated for 10 mins followed by probe addition and measured after 30 mins by fluorescence polarization assay
T1 sequence (P40763 whole entry, the tested form may be a part): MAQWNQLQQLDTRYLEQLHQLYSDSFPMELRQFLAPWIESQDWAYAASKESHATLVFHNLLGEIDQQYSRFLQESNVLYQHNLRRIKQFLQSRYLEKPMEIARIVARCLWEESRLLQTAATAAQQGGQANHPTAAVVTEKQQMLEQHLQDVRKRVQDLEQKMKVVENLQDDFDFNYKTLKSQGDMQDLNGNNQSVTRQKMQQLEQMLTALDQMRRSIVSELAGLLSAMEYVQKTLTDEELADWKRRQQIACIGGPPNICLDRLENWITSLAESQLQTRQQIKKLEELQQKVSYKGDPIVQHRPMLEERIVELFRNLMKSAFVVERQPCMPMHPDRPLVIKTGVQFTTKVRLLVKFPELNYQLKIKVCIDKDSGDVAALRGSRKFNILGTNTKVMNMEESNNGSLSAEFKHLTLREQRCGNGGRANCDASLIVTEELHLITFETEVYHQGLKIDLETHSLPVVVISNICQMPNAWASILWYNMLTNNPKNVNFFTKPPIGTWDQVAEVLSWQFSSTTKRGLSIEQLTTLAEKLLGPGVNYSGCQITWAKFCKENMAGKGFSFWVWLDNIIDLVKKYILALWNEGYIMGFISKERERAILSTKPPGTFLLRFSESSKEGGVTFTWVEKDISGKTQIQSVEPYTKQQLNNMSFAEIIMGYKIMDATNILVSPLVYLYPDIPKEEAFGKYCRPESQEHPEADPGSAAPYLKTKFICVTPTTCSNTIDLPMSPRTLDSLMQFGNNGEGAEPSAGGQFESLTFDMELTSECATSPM

[2] = target: T1, Signal transducer and activator of transcription 3; assay: as §1, with “30” for “10”
[3] = target: T1, Signal transducer and activator of transcription 3; assay: as §1, with “60” for “10”
[4] = target: T1, Signal transducer and activator of transcription 3; assay: Inhibition of C-terminal 6His-tagged recombinant human STAT3 (127 to 711 residues) DNA-binding activity transfected in v-Src transformed mouse NIH3T3 cell nuclear extract preincubated for 60 mins followed by addition of radiolabeled hSIE and measured after 30 mins by EMSA analysis; assay type: subcellular, Nucleus
[5] = system: PANC-1; assay: Inhibition of STAT3/Src protein-protein interaction in human PANC-1 cells at 3 uM incubated for 8 hrs by immunoblotting analysis; assay type: cell-based
Outline: (§2)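 Panc-1 pancreatic cancer cells treated 8 h; whole-cell lysates prepared, EGFR, gp130, Src or JAK2 immunoprecipitated and immunoblotted for Stat3; control cells given 0.1% DMSO; 2 independent determinations.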

[6] = target: T1, Signal transducer and activator of transcription 3; assay: (§3) Inhibition of recombinant wild type tyrosine phosphorylated C-terminal 6His tagged human STAT3 (127 to 711 residues) DNA-binding activity transfected in v-Src transformed mouse NIH3T3 cell nuclear extract preincubated for 30 mins followed by addition of radiolabeled hSIE and measured after 30 mins by EMSA analysis; assay type: subcellular, Nucleus
[7] = target: JAK2-STAT3 (Homo sapiens) (UniProt O60674+P40763); assay: Inhibition of STAT3/JAK2 protein-protein interaction in human PANC-1 cells at 3 uM incubated for 8 hrs by immunoblotting analysis; assay type: cell-based
[8] = system: PANC-1; assay: Inhibition of STAT3/EGFR protein-protein interaction in human PANC-1 cells at 3 uM incubated for 8 hrs by immunoblotting analysis; assay type: cell-based; outline: as §2
[9] = target: Signal transducer and activator of transcription 3 (Homo sapiens, UniProt P40763, C328A); assay: as §3, with “STAT3 C328A mutant” for “STAT3”; assay type: subcellular, Nucleus
Sequence of Signal transducer and activator of transcription 3 (Homo sapiens, UniProt P40763, C328A) (P40763 2-770 C328A limits assumed): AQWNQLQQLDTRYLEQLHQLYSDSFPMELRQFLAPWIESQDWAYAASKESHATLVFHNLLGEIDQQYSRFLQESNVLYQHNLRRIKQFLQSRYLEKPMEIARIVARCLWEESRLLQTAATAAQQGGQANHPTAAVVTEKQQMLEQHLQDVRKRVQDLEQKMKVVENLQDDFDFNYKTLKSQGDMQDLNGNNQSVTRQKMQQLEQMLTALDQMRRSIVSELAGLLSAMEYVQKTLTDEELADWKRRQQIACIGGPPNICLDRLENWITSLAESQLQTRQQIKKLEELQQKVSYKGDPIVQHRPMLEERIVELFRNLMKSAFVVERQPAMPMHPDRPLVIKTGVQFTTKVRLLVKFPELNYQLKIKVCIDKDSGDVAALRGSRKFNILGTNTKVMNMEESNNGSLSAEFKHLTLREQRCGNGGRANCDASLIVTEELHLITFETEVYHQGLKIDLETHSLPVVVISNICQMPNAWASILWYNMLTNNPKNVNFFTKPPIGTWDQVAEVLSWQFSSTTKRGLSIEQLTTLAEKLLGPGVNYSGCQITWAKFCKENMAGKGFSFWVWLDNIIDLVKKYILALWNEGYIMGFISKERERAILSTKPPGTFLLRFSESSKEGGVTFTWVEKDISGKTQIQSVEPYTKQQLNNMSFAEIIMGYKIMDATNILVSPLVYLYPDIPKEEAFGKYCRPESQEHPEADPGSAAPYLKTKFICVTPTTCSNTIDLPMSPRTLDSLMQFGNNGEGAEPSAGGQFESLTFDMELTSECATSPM

[10] = target: T1, Signal transducer and activator of transcription 3; assay: Inhibition of C-terminal 6His-tagged recombinant human STAT3 (127 to 711 residues) DNA-binding activity transfected in v-Src transformed mouse NIH3T3 cell nuclear extract preincubated for 10 mins followed by addition of radiolabeled hSIE and measured after 30 mins by EMSA analysis; assay type: subcellular, Nucleus
[11] = system: PANC-1; assay: Inhibition of STAT3/gp130 protein-protein interaction in human PANC-1 cells at 3 uM incubated for 8 hrs by immunoblotting analysis; assay type: cell-based; outline: as §2
[12] = target: Signal transducer and activator of transcription 3 (Homo sapiens, UniProt P40763, C542S); assay: as §3, with “STAT3 C542S mutant” for “STAT3”; assay type: subcellular, Nucleus
Sequence of Signal transducer and activator of transcription 3 (Homo sapiens, UniProt P40763, C542S) (P40763 2-770 C542S limits assumed): as the sequence (P40763 2-770 C328A limits assumed) above, with A327C, C541S counted along it

Compound | IC50 [1] [µM] | IC50 [2] [µM] | IC50 [3] [µM] | IC50 [4] [µM] | IC50 [6] [µM] | inhibition [7] | IC50 [9] [µM] | IC50 [10] [µM] | IC50 [12] [µM] | inhibition [5] | inhibition [8] | inhibition [11]
CC(C)C[C@H](NC(=O)[C@H](Cc1ccc(OP(=O)(O)O)cc1)NC(=O)CN)C(=O)N1CCC[C@H]1C(=O)N[C@@H](CCC(N)=O)C(=O)N[C@H](C(=O)N[C@H](C(=O)O)C(C)C)[C@@H](C)O (H-G[pY]LPQTV-OH) | 0.29 | 0.22 | 0.19 | – | – | – | – | – | – | – | – | –
O=C(O)c1ccc(N(Cc2cnc(C3CCCCC3)cn2)C(=O)[C@H]2CCN2S(=O)(=O)c2c(F)c(F)c(Cl)c(F)c2F)cc1O | 190 | 186 | 181 | – | – | – | – | – | – | – | – | –
O=C([C@H]1CCN1S(=O)(=O)c1c(F)c(F)c(F)c(F)c1F)N(Cc1ccc(C2CCCCC2)cn1)c1ccc2c(=O)[nH]ncc2c1 | > 600 | > 600 | > 600 | 0.38 | 4.8 | Active | 8.8 | 1.5 | 5.5 | inactive | Active | Active

Further molecules by falling IC50 [1], results first:

IC50 [1] [µM] | IC50 [2] [µM] | IC50 [3] [µM] | IC50 [4] [µM] | IC50 [6] [µM] | inhibition [7] | IC50 [9] [µM] | IC50 [10] [µM] | IC50 [12] [µM] | Compound | inhibition [5] | inhibition [8] | inhibition [11]
86.4 | 83.6 | 82.5 | – | – | – | – | – | – | Cc1ccc(S(=O)(=O)N2CC[C@@H]2C(=O)N(Cc2ccc(C3CCCCC3)cn2)c2ccc(C(=O)O)c(O)c2)cc1 | – | – | –
48.4 | 41.4 | 35.5 | – | – | – | – | – | – | CN(CC(=O)N(Cc1ccc(C2CCCCC2)cc1)c1ccc(C(=O)O)c(O)c1)S(=O)(=O)c1c(F)c(F)c(Cl)c(F)c1F | – | – | –
